Assay outcomes: PubChem BioAssay, Broad Institute
The list is not random: actives were taken first. Their share in the collection is about 2.3%.
PGC1a acetyl inh – PGC1a acetylation modulation, inhibitor mode; hit rate 0.17% among 350,000; U2OS PGC1a acetylation, AlphaScreen anti-acetyl-lysine; with virally co-expressed GCN5 acetyltransferase; AID 651687; inhibition, % at 15.6 µM;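 active = every replicate shows inhibition of at least 40%; inconclusive = mean inhibition at least 40% but some replicate below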;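 note: 0% = neutral control wells and 100% = positive control wells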
CFTR F508del cor – correctors of CFTR F508del function in bronchial epithelial cells | CFBE cells, YFP halide quenching; stimulated with forskolin plus potentiator P3; % fluorescence drop versus neutral controls | activity (quench increase), % at 7.58 µM | hit rate 0.36% among 350,000;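 active = mean added fluorescence quench of at least 8% versus neutral control, with both replicates also reaching 8%; inconclusive = only one of the mean or replicate conditions met; inactive = mean below 8% and not both replicates reaching 8%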;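 note: cells transiently co-express mutant CFTR-F508del with the halide-sensitive YFP; corrector assay measuring rescue of mutant channel to the surface after 24 h compound exposure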
HIV Env fusion – blocks HIV Env-driven cell-cell fusion; inhibition, % at 12.3 µM; AID 651610; HeLa-JRFL Env/CEM21 cell fusion, luciferase; hit rate 1.1% among 360,000;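 active = mean replicate inhibition score of at least 50 and every replicate individually at or above 50; inconclusive = only one of the two criteria met; inactive = mean below 50 and not all replicates reaching 50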;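 note: 0% = plate neutral controls and 100% = maraviroc near 300 nM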
FN deposit inh – fibronectin deposition inhibition | AH1F fibroblasts, Alexa488-fibronectin deposition fluorescence, overnight | hit rate 0.086% among 350,000 | inhibition, % at 12.6 µM;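 active = mean inhibition across replicates of 30% or more, regardless of how many single replicates reach that level; inconclusive = mean under 30% yet at least half of replicates reach 30%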;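 note: positive control wells lacked labelled fibronectin entirely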
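material = AH1F fibroblast monolayer depositing Alexa488-labelled fibronectin into matrix | amount = 10000 AH1F cells/well | buffer or medium = DMEM plus 2% serum, read in PBS | incubation = 1 h cell adhesion before compound, then overnight fibronectin incubation | detection = fluorescence at 485 nm excitation, 525 nm emission | evaluation = percent inhibition as loss of matrix-bound fibronectin fluorescence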
PAX8 inh HTS – lowers PAX8-driven luciferase in RMG-I cells. RMG-I TPO-luciferase reporter, SteadyGlo, 24 h. inhibition, % at 12.6 µM. hit rate 1.2% among 360,000. AID 652154;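 active = mean replicate inhibition at least 60% with every replicate also reaching 60%; inconclusive = only one of the two criteria is met; inactive = mean below 60% and not all replicates reaching 60%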;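 note: luciferase light reporting Pax8 driven TPO promoter activity; plate controls were median of neutral control wells for no effect and mitoxantrone controls for full effect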
EWS-Fli inh – EWS/Fli transcriptional activity inhibition; A673 NR0B1-luciferase reporter, viability-normalised; AID 651661; hit rate 0.67% among 350,000; inhibition, % at 12.6 µM;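 active = mean inhibition of at least 50% after viability correction, with every replicate also passing that limit; inconclusive = mean reaches 50% but only one of two replicates passes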;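 note: firefly luciferase signal divided by Alamar Blue viability fluorescence both relative to DMSO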
Active calls of the source: *; [ ] = another dose, or the depositor's remark.

`CC(=O)Oc1ccccc1/C=C/c1nc2ccccc2c(=O)o1` gave PGC1a acetyl inh 1, CFTR F508del cor 0, HIV Env fusion 24, FN deposit inh 0, PAX8 inh HTS 54 and EWS-Fli inh 45.
`O=C(COC(=O)c1ccccc1C(=O)c1ccc(Cl)c([N+](=O)[O-])c1)NC1CC1` gave PGC1a acetyl inh -94, CFTR F508del cor -5, HIV Env fusion -69, FN deposit inh 25, PAX8 inh HTS 33 and EWS-Fli inh 63*.
O=C1C=C(Nc2ccc(O)cc2)C(=O)c2ccccc21 was read as PGC1a acetyl inh -14, CFTR F508del cor 3, HIV Env fusion -75, FN deposit inh 47*, PAX8 inh HTS -25 and EWS-Fli inh -77.
COc1ccc2c3c([nH]c2c1)[C@@H](CO)N(C(=O)CN1CCOCC1)CC31CN(C(=O)NC(C)C)C1 was read as PGC1a acetyl inh -4, CFTR F508del cor 4 and EWS-Fli inh -1.
CCOc1ccc(C2=Nn3c(nnc3-c3ccccc3OC)SC2)cc1 was read as PGC1a acetyl inh -22, HIV Env fusion inconclusive and PAX8 inh HTS 95*.
COc1ccc(OCC(=O)NNC(=O)c2c(-c3ccccc3Cl)noc2C)cc1 was read as PGC1a acetyl inh 62*, CFTR F508del cor 1, HIV Env fusion -18, FN deposit inh 4, PAX8 inh HTS 5 and EWS-Fli inh 0.
Screening O=c1cc(CCc2ccccc2)[nH]c(=O)[nH]1 returned CFTR F508del cor 3, HIV Env fusion -3, FN deposit inh 1, PAX8 inh HTS -11 and EWS-Fli inh 0.
For CC(C)C[C@@H](COCc1cccc(Cl)c1)N1CCN(C(=O)c2cccc(C(F)(F)F)c2)CCC1=O the results were CFTR F508del cor -1, HIV Env fusion 58*, FN deposit inh 0, PAX8 inh HTS 7 and EWS-Fli inh 13.
Screening C[C@H]1CN([C@@H](C)CO)C(=O)c2ccccc2-c2ccccc2CO[C@H]1CN(C)S(=O)(=O)c1ccsc1 returned PGC1a acetyl inh 20, CFTR F508del cor -2, HIV Env fusion 39[16.7 µM], FN deposit inh -5, PAX8 inh HTS 0 and EWS-Fli inh 3.
C[C@@H]1CN([C@H](C)CO)C(=O)c2cccc(NS(=O)(=O)c3ccccc3)c2O[C@H]1CN(C)S(=O)(=O)c1ccc(Cl)cc1 was read as PGC1a acetyl inh 8, CFTR F508del cor 0, HIV Env fusion 3[16.7 µM], PAX8 inh HTS -37 and EWS-Fli inh -10.
For O=[N+]([O-])c1ccc(/C=C/c2ccc3ccccc3n2)cc1 the results were PGC1a acetyl inh 8, CFTR F508del cor -1, HIV Env fusion -238, FN deposit inh 7, PAX8 inh HTS -19 and EWS-Fli inh 59*.
Screening CC(=O)N1C[C@@H]2C(c3ccccc3)[C@H](C1)N2S(C)(=O)=O (stereo partly drawn) returned FN deposit inh 0.
For C[C@H](CO)N1C[C@H](C)[C@H](CN(C)C(=O)NC2CCCC2)Oc2cc(C#Cc3ccc(F)cc3)ccc2S1(=O)=O the results were PGC1a acetyl inh 19, CFTR F508del cor 9.7*, HIV Env fusion 63*[16.7 µM], FN deposit inh -3 and EWS-Fli inh 28.
COc1cc(OC)c2ccc(=O)oc2c1C(CC(=O)N1CCOCC1)c1ccc(N(C)C)cc1 (stereo not drawn) was read as CFTR F508del cor -2, HIV Env fusion 15, FN deposit inh 31*, PAX8 inh HTS -5 and EWS-Fli inh 3.
Screening COC(=O)C1CCCCN1C(=O)c1cc(COc2cccc3cccnc23)on1 (stereo not drawn) returned PGC1a acetyl inh 7, CFTR F508del cor -1, HIV Env fusion -24, FN deposit inh 5, PAX8 inh HTS 3 and EWS-Fli inh -9.
COc1ccccc1N1CCN(C(=O)c2noc(C)c2[N+](=O)[O-])CC1 was read as PGC1a acetyl inh -1, CFTR F508del cor -2, HIV Env fusion -3, FN deposit inh -8, PAX8 inh HTS 9 and EWS-Fli inh 7.
Screening Cn1c(=O)[nH]c(=O)c2c1nc(Br)n2Cc1cccc(Br)c1 returned PGC1a acetyl inh -48, CFTR F508del cor 7, HIV Env fusion -93, FN deposit inh -1, PAX8 inh HTS 73* and EWS-Fli inh 56*.
`O=C(C[C@H]1C=C[C@@H](NC(=O)C2CCOCC2)[C@H](CO)O1)NCc1ccncc1` gave PGC1a acetyl inh -5, CFTR F508del cor -3, HIV Env fusion 12[16.7 µM], FN deposit inh 7, PAX8 inh HTS 13 and EWS-Fli inh 14.
O=C(NCc1ccccc1)C1=C[C@@H](c2csc3ccccc23)C[C@@H](OCCCCO)O1 was read as CFTR F508del cor 3, HIV Env fusion 81*, FN deposit inh -16, PAX8 inh HTS 77* and EWS-Fli inh 34.
O=C1C(=Cc2ccncc2)CCCc2ccccc21 was read as PGC1a acetyl inh 12, CFTR F508del cor -2, HIV Env fusion 24, PAX8 inh HTS 17 and EWS-Fli inh -1.
For COC(=O)[C@]1(Cc2ccccc2)N[C@H](CN(C)C(=O)c2ccc(C(C)(C)C)cc2)[C@@H]2C(=O)N(Cc3ccccc3)C(=O)[C@@H]21 the results were PGC1a acetyl inh -7, CFTR F508del cor 3, HIV Env fusion -77, FN deposit inh -5, PAX8 inh HTS -11 and EWS-Fli inh 20.
Screening O=C(C[C@@H]1C[C@@H]2c3cc(NC(=O)Nc4ccc(C(F)(F)F)cc4)ccc3O[C@@H]2[C@@H](CO)O1)NCc1ccc(Cl)cc1 returned PGC1a acetyl inh -8, CFTR F508del cor 2, HIV Env fusion 10[16.7 µM], PAX8 inh HTS 20 and EWS-Fli inh -2.
`O=C(CCc1ccc(S(=O)(=O)NCCc2ccccc2)cc1)N1CCN(Cc2ccc3c(c2)OCO3)CC1` gave PGC1a acetyl inh -6, HIV Env fusion 77*, FN deposit inh -5 and PAX8 inh HTS 45.
Screening CCCNC(=O)N1CC2(CCN(C(=O)C3CCCCC3)CC2)c2c([nH]c3cc(OC)ccc23)[C@@H]1CO returned PGC1a acetyl inh 4, CFTR F508del cor 1 and EWS-Fli inh -8.
